We go through 7 molecules from ChEMBL document CHEMBL2057069, “Benzoxazole and benzothiazole amides as novel pharmacokinetic enhancers of HIV protease inhibitors” (Bioorg Med Chem Lett, 2012).

Active and inactive are the calls of the source. No cut-off for these calls is given here.

The test system of data set [1] is Canis familiaris. Kind of data set: Enhancement of darunavir Cmax in dog at 7.5 mg/kg, po administered 5 mins prior to darunavir co-administration. The arrangement: dose 7.5 mg/kg, route oral. The following applies: in vivo. Type of data set: ADME, organism-based, Canis lupus familiaris.
The nature of data set [2]: Tmax in dog at 10 mg/kg, po administered as single dose. Type of data set: ADME, organism-based, Canis lupus familiaris. Also noted: dose 10 mg/kg, route oral. The following applies: in vivo. In short, it runs like this: (§1)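 Single oral dose of 10 mg/kg given to rats and dogs, n = 3 per species. Plasma Cmax, Tmax, AUC0–∞ and absolute oral bioavailability were derived from the plasma profiles.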

Data set [3] is described as follows: Apparent permeability across human Caco2 cells at 10 uM at pH 7.4 after 60 mins. Type of data set: ADME, cell-based. To be noted: Caco-2, pH 7.4. In short, it runs like this:
(§2)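 Caco-2 monolayers were exposed to compound at 10 µM and sampled after 60 min of incubation, at pH 5.5 or pH 7.4. Apparent permeability was measured in the absorptive and secretory directions, with efflux expressed as the secretory/absorptive ratio.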

The nature of data set [4]: Cmax in dog at 7.5 mg/kg, po. Also noted: dose 7.5 mg/kg, route oral. Type of data set: ADME, organism-based, Canis lupus familiaris. The following applies: in vivo. In a few lines: (§3)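 Drug–drug interaction study in dogs, n = 3. The booster was given orally at 7.5 mg/kg as a PEG400 solution, 5 min before oral darunavir at 30 mg/kg. Darunavir plasma Cmax and AUC0–∞ were measured, with fold increase calculated against darunavir dosed alone.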

Data set [5] in a line: Absolute oral bioavailability in dog at 10 mg/kg administered as single dose. The following applies: in vivo. Type of data set: ADME, organism-based, Canis lupus familiaris. In short, it runs like this:
as §1

Data set [6] can be described thus: AUC (0 to infinity) in rat at 10 mg/kg, po administered as single dose. The following applies: plasma. Type of data set: ADME, organism-based. Also noted: time infinity, dose 10 mg/kg, route oral.
Data set [7] is described as follows: AUC (0 to infinity) in dog at 7.5 mg/kg, po. Type of data set: ADME, organism-based, Canis lupus familiaris. Also noted: time infinity, dose 7.5 mg/kg, route oral. The following applies: plasma. In short, it runs like this: as §3
A short description of data set [8]: Cmax in dog at 10 mg/kg, po administered as single dose. The following applies: in vivo. Type of data set: ADME, organism-based, Canis lupus familiaris. The arrangement: dose 10 mg/kg, route oral. In a few lines: as §1
The nature of data set [9]: Cmax in rat at 10 mg/kg, po administered as single dose. Type of data set: ADME, organism-based. To be noted: in vivo. The arrangement: dose 10 mg/kg, route oral. In a few lines:
as §1

Data set [10] has as its system Human immunodeficiency virus 1. Put plainly: Antiviral activity against wild type HIV1 3B infected in human MT4 LTR-EGFP cells by EGFP reporter gene assay. Type of data set: functional, organism-based. The following applies: Human immunodeficiency virus 1, 3B. In general terms: A reporter such as luciferase makes a cellular process visible.
The nature of data set [11]: Apparent permeability across human Caco2 cells at 10 uM at pH 5.5 after 60 mins. Type of data set: ADME, cell-based. The following applies: Caco-2, pH 5.5. In short, it runs like this:
as §2
(In general: Caco-2 monolayers are a common model of the intestinal barrier.)

Data set [12] is described as follows: AUC (0 to infinity) in dog at 10 mg/kg, po administered as single dose. Also noted: time infinity, dose 10 mg/kg, route oral. To be noted: plasma. Type of data set: ADME, organism-based, Canis lupus familiaris. In short, it runs like this: as §1
A short description of data set [13]: Tmax in rat at 10 mg/kg, po administered as single dose. Type of data set: ADME, organism-based. Also noted: dose 10 mg/kg, route oral. The following applies: in vivo. In short, it runs like this: as §1
For data set [14], the system named is Canis familiaris. Put plainly: Enhancement of darunavir AUC (0 to infinity) in dog at 7.5 mg/kg, po administered 5 mins prior to darunavir co-administration. Type of data set: ADME, organism-based, Canis lupus familiaris. The following applies: in vivo. The arrangement: dose 7.5 mg/kg, route oral.
Data set [15] can be described thus: Absolute oral bioavailability in rat at 10 mg/kg administered as single dose. Type of data set: ADME, organism-based. The following applies: in vivo. In a few lines:
as §1

The nature of data set [16]: Efflux ratio of apparent permeability of the compound from basal to apical to apical to basal side of human Caco2 cells at 10 uM at pH 5.5 after 60 mins. Type of data set: ADME, cell-based. To be noted: Caco-2, pH 5.5. In short, it runs like this:
(§4)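 Caco-2 monolayers; test compound at 10 µM; apparent permeability measured in secretory and absorptive directions at pH 5.5 and at pH 7.4, read after 60 min incubation; transport polarity taken as P_secretory/P_absorptive.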

Data set [17] is described as follows: Efflux ratio of apparent permeability of the compound from basal to apical to apical to basal side of human Caco2 cells at 10 uM at pH 7.4 after 60 mins. Type of data set: ADME, cell-based. To be noted: Caco-2, pH 7.4. In a few lines:
as §4

For a further data set, the species on record is Homo sapiens. Kind of data set: Inhibition of P-glycoprotein using taxol as substrate.
Data set [18] can be described thus: Drug metabolism in dog hepatocytes at 2 uM after 2 hrs. Type of data set: ADME, cell-based, Canis lupus familiaris, Hepatocyte. To be noted: read-out: Drug metabolism.
Another data set concerns the target Cytochrome P450 3A4 (Homo sapiens, UniProt P08684). Kind of data set: Inhibition of CYP3A4 in human liver microsomes using midazolam as substrate after 10 mins by LC/MS/MS analysis. On the technique in general: Microsomes from liver hold many membrane-bound enzymes, among them those of drug oxidation.

Cytochrome P450 3A4, sequence (P08684 whole entry): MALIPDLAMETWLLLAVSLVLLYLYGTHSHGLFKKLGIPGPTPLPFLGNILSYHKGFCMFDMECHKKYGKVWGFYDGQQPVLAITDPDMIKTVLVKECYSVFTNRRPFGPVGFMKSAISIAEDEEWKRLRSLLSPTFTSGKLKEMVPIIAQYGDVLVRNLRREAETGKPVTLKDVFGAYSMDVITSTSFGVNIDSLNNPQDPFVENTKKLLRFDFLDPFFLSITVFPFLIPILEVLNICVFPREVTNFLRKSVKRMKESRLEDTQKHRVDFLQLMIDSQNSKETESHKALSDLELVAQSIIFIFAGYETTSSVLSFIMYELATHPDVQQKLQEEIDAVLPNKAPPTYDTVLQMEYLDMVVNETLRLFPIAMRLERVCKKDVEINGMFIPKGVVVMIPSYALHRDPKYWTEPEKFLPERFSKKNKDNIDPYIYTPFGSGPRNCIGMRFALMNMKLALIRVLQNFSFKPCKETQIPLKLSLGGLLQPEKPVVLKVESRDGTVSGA

Consider `CCN(C)c1nc2ccc(C(=O)N(CC(C)C)C[C@@H](O)[C@H](Cc3ccccc3)NC(=O)OCc3cncs3)cc2o1`, for which the figures for the “fold change (FC)” value in the data set on Canis familiaris [1] and with Canis familiaris [14] were 2 and 5, respectively. For the same molecule, the time of peak concentration (Tmax) is 30 min in [2] and 60 min in data set [13]. Also, the Papp at 1 h, 10 µM in data set [3] worked out at 11 ×10⁻⁶ cm/s; in data set [11], 10 ×10⁻⁶ cm/s. The Cmax in [4] stood at 610 ng/mL; in data set [8], 1010 ng/mL; in data set [9], 240 ng/mL. Further, the bioavailability in data set [5] came to 81%; in data set [15], 44%. In addition, the AUC(0-inf) in data set [6] stood at 970 ng·h/mL; in data set [7], 2000 ng·h/mL; in data set [12] it was 2240 ng·h/mL. The same molecule showed an EC50 in data set [10] of 71 µM.

For the molecule `CC(C)CN(C[C@@H](O)[C@H](Cc1ccccc1)NC(=O)OCc1cncs1)C(=O)c1ccc2nc(N)sc2c1`, the entries for the “fold change (FC)” value with Canis familiaris [1] and in the data set with Canis familiaris [14] were 1.8 and 4.7, respectively. Moreover, the efflux ratio at 1 h, 10 µM in data set [16] turned out to be 26; in [17] it was 22. Moreover, the results for the Tmax in [2] and in data set [13] were 60 min and 30 min, respectively. Besides, the Papp at 1 h, 10 µM in data set [3] amounted to 1.2 ×10⁻⁶ cm/s; in [11], 0.52 ×10⁻⁶ cm/s. For the same molecule, in the data set filed under Homo sapiens, the inhibition entry was “Active”. Further, the Cmax in [4] came to 2300 ng/mL; in data set [8], 140 ng/mL; in [9], 10 ng/mL. The bioavailability was 1.37% in data set [5] and 0.82% in data set [15]. Also, the AUC(0-inf) was found to be 10 ng·h/mL in data set [6], 6480 ng·h/mL in data set [7] and 200 ng·h/mL in [12]. This molecule displayed an EC50 in data set [10] of 76 µM. In addition, in data set [18], the metabolised at 2 h, 2 µM turned out to be 12%. The IC50 at Cytochrome P450 3A4 is 0.019 µM.

On to `CN(C)CCN(C[C@@H](O)[C@H](Cc1ccccc1)NC(=O)OCc1cncs1)C(=O)c1ccc2nc(N3CCCC3)oc2c1`, for which the EC50 in data set [10] was > 100 µM. The molecule further yielded an IC50 against Cytochrome P450 3A4 of 0.23 µM.

As to `CC(C)CN(C[C@@H](O)[C@H](Cc1ccccc1)NC(=O)OCc1cncs1)C(=O)c1ccc2ncsc2c1`, the results for the “fold change (FC)” value in the data set with Canis familiaris [1] and with Canis familiaris [14] were 2 and 4.8, respectively. Also, the efflux ratio at 1 h, 10 µM in data set [16] came to 2; in data set [17], 3.6. Besides, the Tmax in [2] amounted to 60 min; in data set [13], 30 min. In addition, the Papp at 1 h, 10 µM was found to be 9.8 ×10⁻⁶ cm/s in [3] and 11 ×10⁻⁶ cm/s in [11]. The Cmax stood at 2100 ng/mL in data set [4], 5200 ng/mL in [8] and 2800 ng/mL in data set [9]. Also, the figures for the bioavailability in [5] and in data set [15] were 97% and 107%, respectively. The AUC(0-inf) in [6] was 7800 ng·h/mL; in data set [7], 7070 ng·h/mL; in data set [12], 2240 ng·h/mL. Also, the EC50 in data set [10] turned out to be 95 µM. In addition, on Cytochrome P450 3A4, inhibition was half-maximal at 0.023 µM (IC50).

As for `CC(C)CN(C[C@@H](O)[C@H](Cc1ccccc1)NC(=O)OCc1cncs1)C(=O)c1ccc2nc(NCCCN(C)C)oc2c1`, it took 60 µM to reach a half-maximal effect in data set [10] (EC50). For the same molecule, inhibition on Cytochrome P450 3A4 was half-maximal at 0.2 µM (IC50).

On to `CCN(C)c1nc2ccc(C(=O)N(CCN3CCCC3)C[C@@H](O)[C@H](Cc3ccccc3)NC(=O)OCc3cncs3)cc2o1`, for which the EC50 in data set [10] is > 100 µM. Moreover, half-maximal inhibition on Cytochrome P450 3A4 (IC50) was put at 0.14 µM.

Consider `CCN(C)c1nc2ccc(C(=O)N(CC(C)C)C[C@@H](O)[C@H](Cc3ccc(F)cc3)NC(=O)OCc3cncs3)cc2o1`, for which the EC50 in data set [10] turned out to be 47 µM. This molecule also had an IC50 against Cytochrome P450 3A4 of 0.023 µM.

The term Tmax denotes the time at which the peak concentration occurs. One may read the Papp as the rate of passage across a membrane or cell layer, normalised by area and donor concentration. As usually defined, the Cmax is the highest concentration seen after dosing. Broadly, the AUC(0-inf) is total exposure, with the tail of the curve extrapolated. A higher AUC(0-inf) goes with high exposure. By EC50 is commonly meant the concentration that produces a half-maximal response. A higher EC50 goes with lower potency in that assay. As usually defined, the efflux ratio is the permeability from basolateral to apical divided by that in the opposite direction, in the common usage. One may read the IC50 as the concentration at which inhibition is half-maximal. A high value points to weaker potency.
